The source made the active and inactive calls. No cut-off for these calls is given here.
Columns and labels:
[1] = system: K562; assay: Induction of reactive oxygen species generation in human K562 cells at 40 uM measured after 3 hr by H2DCFDA probe-based flow cytometry; format: functional, cell-based
Summary of the method: (§1)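 K-562 cells were pre-loaded with 10 μM CM-H2DCFDA for 1 h in the dark at 37 °C/5% CO2, washed with PBS, then incubated with compound in fresh medium for 1 or 3 h. Cells were resuspended in PBS with 1 μg/mL propidium iodide and analysed by flow cytometry on ice. DCF fluorescence (ex 490/em 525 nm) was read in PI-negative cells, 10 000 events per sample. Menadione 20 μM and H2O2 150 μM were positive controls. Mean ± SEM of three independent experiments.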

[2] = system: PC-3; assay: Cytotoxicity against human PC-3 cells assessed as reduction in cell viability after 72 hrs by MTT assay; format: functional, cell-based; conditions: PC-3, 72 h
Summary of the method: (§2)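 Cells were grown in medium with 10% FBS, 2 mM L-glutamine, penicillin and streptomycin at 37 °C, 5% CO2. Seeding per well was 0.1 × 10^6 for leukaemia, PC3, L929 and NCI-H460, and 0.7 × 10^5 for HCT-116. Compounds in DMSO (0.1% final) were applied for 72 h. MTT (0.5 mg/mL) was added for 3 h, formazan dissolved in DMSO, and absorbance read at 550 nm. IC50 by nonlinear regression; three independent experiments in triplicate.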

[3] = Selectivity index, ratio of IC50 for mouse L929 cells to IC50 for human PC3 cells after 72 hrs by MTT assay; format: toxicity; conditions: L929 cells versus PC3 cells, read-out: Ratio IC50
Summary of the method: (§3)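 Both cell types were kept in medium with 10% FBS, 2 mM L-glutamine and penicillin/streptomycin at 37 °C, 5% CO2. Seeding was 0.7 × 10^5 cells per well for HCT-116, 0.1 × 10^6 for the other lines. Cells got compound in DMSO (0.1% final) for 72 h, then 0.5 mg/mL MTT for 3 h, with formazan read at 550 nm. IC50 came from nonlinear regression over three independent experiments in triplicate. SI is the L929 IC50 divided by the cancer-line IC50.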

[4] = Selectivity index, ratio of IC50 for mouse L929 cells to IC50 for human HL-60cells after 72 hrs by MTT assay; format: toxicity; conditions: L929 cells versus HL-60 cells, read-out: Ratio IC50; summary of the method: as §3
[5] = Selectivity index, ratio of LC50 for cytotoxicity against albino Swiss mouse peritoneal macrophages to IC50 for Antitrypanosomal activity against Trypanosoma cruzi Y strain bloodstream trypomastigotes assessed as lysis of parasite in absence of mouse blood; format: toxicity
Summary of the method: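 Y-strain bloodstream trypomastigotes came from infected albino mice at peak parasitaemia and were purified by differential centrifugation into RPMI. They were exposed 24 h at 37 °C without blood to compound (DMSO ≤0.4%).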

[6] = Selectivity index, ratio of IC50 for mouse L929 cells to IC50 for human HCT116 cells after 72 hrs by MTT assay; format: toxicity; conditions: L929 cells versus HCT116 cells, read-out: Ratio IC50; summary of the method: as §3
[7] = system: L929; assay: Cytotoxicity against mouse L929 cells assessed as reduction in cell viability after 72 hrs by MTT assay; format: cell-based; conditions: L929, 72 h; summary of the method: as §2
[8] = Cytotoxicity against albino Swiss mouse peritoneal macrophages assessed as reduction in cell viability incubated for 24 hrs by Presto blue assay; format: tissue-based, Macrophage; conditions: read-out: LC50
Summary of the method: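 Primary peritoneal macrophages from Albino Swiss mice were seeded at 2.5 × 10^4 cells per well in RPMI-1640 (pH 7.2, 10% FBS, 2 mM glutamine) and grown 24 h at 37 °C. They were then treated 24 h at 37 °C with compound from DMSO stock (final DMSO ≤0.4%).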

[9] = Cytotoxicity against human Lucena1 cells assessed as reduction in cell viability after 72 hrs by MTT assay; format: functional, cell-based; conditions: Lucena 1, 72 h; summary of the method: as §2
[10] = system: K562; assay: Cytotoxicity against human K562 cells assessed as reduction in cell viability after 72 hrs by MTT assay; format: functional, cell-based; conditions: K562, 72 h; summary of the method: as §2
[11] = Selectivity index, ratio of IC50 for mouse L929 cells to IC50 for human NCI-H460 cells after 72 hrs by MTT assay; format: toxicity; conditions: L929 cells versus NCI-H460 cells, read-out: Ratio IC50; summary of the method: as §3
[12] = system: Trypanosoma cruzi; assay: Antitrypanosomal activity against Trypanosoma cruzi Y strain bloodstream trypomastigotes assessed as lysis of parasite in absence of mouse blood incubated for 24 hrs by Neubauer chamber method; format: functional, organism-based
Summary of the method: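 T. cruzi Y strain bloodstream trypomastigotes came from infected albino mice at peak parasitaemia and were purified by differential centrifugation. They were exposed to compounds for 24 h at 37 °C without blood. Parasites were counted in a Neubauer chamber, and IC50 is the concentration lysing 50% of parasites. Values are mean ± SD of at least three independent experiments.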

[13] = system: K562; assay: Induction of reactive oxygen species generation in human K562 cells at 40 uM measured after 1 hr by H2DCFDA probe-based flow cytometry; format: functional, cell-based; summary of the method: as §1
[14] = system: HL-60; assay: Cytotoxicity against human HL-60 cells assessed as reduction in cell viability after 72 hrs by MTT assay; format: functional, cell-based; conditions: HL-60, 72 h
Summary of the method: as §2, with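 “CO2.” for “CO2. Seeding per well was 0.1 × 10^6 for leukaemia, PC3, L929 and NCI-H460, and 0.7 × 10^5 for HCT-116.”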

[15] = Selectivity index, ratio of IC50 for mouse L929 cells to IC50 for human Lucena1 cells after 72 hrs by MTT assay
Summary of the method: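 Selectivity index is the ratio of IC50 in murine L929 fibroblasts to IC50 in Lucena 1 cells, each measured by 72 h MTT assay (absorbance 550 nm). IC50 values came from nonlinear regression of three independent experiments in triplicate.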

[16] = Selectivity index, ratio of LC50 for cytotoxicity against albino Swiss mouse peritoneal macrophages to IC50 for Antitrypanosomal activity against Trypanosoma cruzi Y strain bloodstream trypomastigotes assessed as lysis of parasite in presence of 5 % mouse blood; format: toxicity
Summary of the method: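 Y-strain bloodstream trypomastigotes came from infected albino mice at peak parasitaemia and were purified by differential centrifugation. They were resuspended at 10^7/mL in RPMI with 10% mouse blood and mixed 1:1 with compound at twice the final concentration (DMSO ≤0.4%). Incubation was 24 h at 4 °C (5% blood per footnote).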

[17] = system: NCI-H460; assay: Cytotoxicity against human NCI-H460 cells assessed as reduction in cell viability after 72 hrs by MTT assay; format: functional, cell-based; conditions: NCI-H460, 72 h
Summary of the method: as §2, with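 “CO2.” for “CO2. Seeding per well was 0.1 × 10^6 for leukaemia, PC3, L929 and NCI-H460, and 0.7 × 10^5 for HCT-116.”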

[18] = Selectivity index, ratio of IC50 for mouse L929 cells to IC50 for human K-562 cells after 72 hrs by MTT assay; format: toxicity; conditions: L929 cells versus K-562 cells, read-out: Ratio IC50; summary of the method: as §3
[19] = system: Trypanosoma cruzi; assay: Antitrypanosomal activity against Trypanosoma cruzi Y strain bloodstream trypomastigotes assessed as lysis of parasite in presence of 5 % mouse blood incubated for 24 hrs by Neubauer chamber method; format: functional, organism-based
Summary of the method: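 Y strain bloodstream trypomastigotes came from infected albino mice at peak parasitaemia, purified by differential centrifugation, in RPMI at 10^7 cells/mL with 10% mouse blood. They were mixed 1:1 with compound at twice the final concentration (5% blood final), 24 h at 4 °C, with DMSO ≤0.4% final. Neubauer chamber counting; IC50 is 50% lysis; at least three independent experiments.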

[20] = system: HCT-116; assay: Cytotoxicity against human HCT-116 cells assessed as reduction in cell viability after 72 hrs by MTT assay; format: functional, cell-based; conditions: HCT-116, 72 h; summary of the method: as §2

| Structure (SMILES) | Activity [1] | IC50 [2] [µM] | selectivity ratio at 72 h [3] | selectivity ratio at 72 h [4] | selectivity ratio [5] | selectivity ratio at 72 h [6] | IC50 [7] [µM] | CC50 at 24 h [8] [µM] | IC50 [9] [µM] | IC50 [10] [µM] | selectivity ratio at 72 h [11] | IC50 [12] [µM] | Activity [13] | IC50 [14] [µM] | Ratio IC50 [15] | selectivity ratio [16] | IC50 [17] [µM] | selectivity ratio at 72 h [18] | IC50 [19] [µM] | IC50 [20] [µM] |
| --- | --- | --- | --- | --- | --- | --- | --- | --- | --- | --- | --- | --- | --- | --- | --- | --- | --- | --- | --- | --- |
| O=C1C=C(Sc2ccccc2)c2ccccc2C1=O | Active | > 20 | 0.7 | 4.6 | 28.4 | 2.2 | > 20 | 36.9 | 15.6 | 15.7 | 0.7 | 1.3 | Active | 6.08 | 1.8 | 1.52 | > 20 | 1.8 | 24.3 | 12.8 |
| Cc1ccc(S(=O)(=O)n2cc(COC3=C/C(=N\c4ccc(Br)cc4)c4ccccc4C3=O)nn2)cc1 | Active | 3.41 | 5.2 | 4.2 | – | 1.9 | > 17.8 | > 100 | 3.32 | 5.4 | 1.9 | – | – | 4.22 | 5.3 | – | 9.41 | 3.3 | > 500 | 9.25 |
| C#CCOC1=C/C(=N\c2ccc(Cl)cc2)c2ccccc2C1=O | Active | 14.6 | 2.1 | 2.8 | – | 1.6 | > 20 | – | 16.4 | 12.8 | 1.9 | – | – | 11 | 1.9 | – | 16.2 | 2.4 | – | 18.9 |

From ChEMBL document CHEMBL4673180, “Synthesis of quinone imine and sulphur-containing compounds with antitumor and trypanocidal activities: redox and biological implications” (RSC Med Chem, 2020)
